Results on two compounds are retold here after ChEMBL document CHEMBL5365542, “Difluoromethyl-1,3,4-oxadiazoles Are Selective, Mechanism-Based, and Essentially Irreversible Inhibitors of Histone Deacetylase 6” (J Med Chem, 2023).

Residue numbers refer to the chain shown, from its start. The source made the active and inactive calls. The rule behind the calls is not given here.

For experiment [1], the system named is T1, Histone deacetylase 6 (Danio rerio), F8W4B7 [H574A].
T1 sequence (whole entry): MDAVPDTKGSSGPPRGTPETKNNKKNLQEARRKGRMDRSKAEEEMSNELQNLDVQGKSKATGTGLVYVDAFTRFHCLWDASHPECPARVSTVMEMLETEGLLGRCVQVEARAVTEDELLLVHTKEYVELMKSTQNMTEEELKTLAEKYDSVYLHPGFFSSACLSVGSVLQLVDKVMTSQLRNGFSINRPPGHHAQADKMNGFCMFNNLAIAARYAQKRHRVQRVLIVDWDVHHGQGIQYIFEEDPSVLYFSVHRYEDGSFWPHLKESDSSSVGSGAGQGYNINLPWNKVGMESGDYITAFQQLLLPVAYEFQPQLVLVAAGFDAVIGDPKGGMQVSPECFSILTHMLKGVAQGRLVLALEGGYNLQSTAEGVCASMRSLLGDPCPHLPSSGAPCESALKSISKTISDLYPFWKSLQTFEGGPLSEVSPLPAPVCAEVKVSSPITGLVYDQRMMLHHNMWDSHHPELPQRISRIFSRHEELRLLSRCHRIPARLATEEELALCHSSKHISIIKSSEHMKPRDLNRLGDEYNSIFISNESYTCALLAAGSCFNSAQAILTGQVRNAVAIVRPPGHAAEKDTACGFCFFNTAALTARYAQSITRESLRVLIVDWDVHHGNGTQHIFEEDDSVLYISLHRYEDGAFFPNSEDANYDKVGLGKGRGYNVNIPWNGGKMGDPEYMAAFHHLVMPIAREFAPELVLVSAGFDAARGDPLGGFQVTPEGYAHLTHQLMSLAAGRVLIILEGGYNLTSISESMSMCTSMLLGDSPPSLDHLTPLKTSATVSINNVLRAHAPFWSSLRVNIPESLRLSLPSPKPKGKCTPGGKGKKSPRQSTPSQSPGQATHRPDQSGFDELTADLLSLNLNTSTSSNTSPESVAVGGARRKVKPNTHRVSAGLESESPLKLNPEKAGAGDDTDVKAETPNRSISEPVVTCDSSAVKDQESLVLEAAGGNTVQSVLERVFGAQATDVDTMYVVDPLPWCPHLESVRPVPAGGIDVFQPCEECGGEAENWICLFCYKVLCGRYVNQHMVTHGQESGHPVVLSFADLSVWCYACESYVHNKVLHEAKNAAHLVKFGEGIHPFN
Nature of the experiment: Irreversible inhibition of Danio rerio HDAC6 H574A mutant catalytic domain 2 assessed as enzyme catalysed ring opening by measuring reduction in 2-(benzylamino)-N'-(2,2,2-trifluoroacetyl)pyrimidine-5-carbohydrazide formation at 100 uM incubated overnight by LC-MS analysis. In short, it runs like this: (§1)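 Zebrafish HDAC6 CD2 mutants were made by site-directed mutagenesis and expressed in BL21(DE3). Enzyme at 50 μM was incubated overnight with 100 μM inhibitor in 50 mM HEPES pH 7.5, 100 mM KCl, 1 mM TCEP, 5% glycerol; an enzyme-free control was included. Protein was methanol-precipitated and filtered, and products were analysed by C18 UPLC-MS with a 2-min gradient.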

Experiment [2] relates to T2, Histone deacetylase 6 (Danio rerio), F8W4B7 [Y745F].
T2 sequence (whole entry): T1 sequence (whole entry) with A574H, Y745F
The experiment in a line: Irreversible inhibition of Danio rerio HDAC6 Y745F mutant catalytic domain 2 assessed as enzyme catalysed ring opening by measuring reduction in 2-(benzylamino)-N'-(2,2,2-trifluoroacetyl)pyrimidine-5-carbohydrazide formation at 100 uM incubated overnight by LC-MS analysis. Summed up:
as §1

Turning to `FC(F)(F)c1nnc(-c2cnc(NCc3ccccc3)nc2)o1`, the inhibition entry in experiment [1] is “Active”. In addition, in experiment [2], the inhibition entry is “inactive”.

For `FC(F)c1nnc(-c2cnc(NCc3ccccc3)nc2)o1`, the inhibition result in experiment [1] was “Active”. In addition, the inhibition entry in experiment [2] is “inactive”.
